One assay has as its system Salmonella typhi. In words: Antimicrobial activity against Salmonella typhi ATCC 25021 after 24 hrs by two fold serial dilution method. Type of assay: functional, Salmonella enterica subsp. enterica serovar Typhi. As to conditions: Salmonella enterica, ATCC 25021, 24 h. The gist of the method:
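Two-fold serial dilution in nutrient broth. Seeded broth was made from 24 h bacterial cultures on nutrient agar grown at 37 ± 1 °C, and the suspension was adjusted with sterile saline to 1×10⁴–10⁵ CFU. Compounds and reference drugs were tested at 200, 100, 50, 25, 12.5 and 6.25. Tubes were incubated in a BOD incubator, and the MIC was read visually after 24 h.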

The subject of another assay is Candida albicans. In words: Antimicrobial activity against Candida albicans ATCC 3430 by two fold serial dilution method. Type of assay: functional. The method, boiled down:
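Sabouraud dextrose broth two-fold serial dilution. Cells or spores from 24 h to 7-day-old Sabouraud agar slant cultures were suspended in SDB. Test and reference agents were tested at 200, 100, 50, 25, 12.5 and 6.25. Tubes were incubated in a BOD incubator, with MIC read by visual observation.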

Another assay has as its system Aspergillus niger. In words: Antimicrobial activity against Aspergillus niger ATCC 635 after 72 to 96 hrs by two fold serial dilution method. The assay is classed as functional. The method, boiled down:
(§1)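 Two-fold serial dilution in Sabouraud dextrose broth. Spores from 24 h to 7-day-old Sabouraud agar slant cultures were suspended in SDB. Compounds and reference drugs were tested at 200, 100, 50, 25, 12.5 and 6.25. Tubes were incubated in a BOD incubator, and MIC was recorded visually after 72–96 h.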

Another assay has as its system Escherichia coli. In words: Antimicrobial activity against Escherichia coli ATCC 26032 after 24 hrs by two fold serial dilution method. Type of assay: functional. Conditions: ATCC 26032, 24 h. The gist of the method: (§2)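 Nutrient broth two-fold serial dilution. Inoculum was seeded NB prepared from 24 h nutrient-agar cultures grown at 37 ± 1 °C and adjusted with sterile saline to 1×10⁴–10⁵ CFU. Compounds and reference drugs were tested at 200, 100, 50, 25, 12.5 and 6.25. Tubes were incubated in a BOD incubator, and MIC was read visually after 24 h.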

For the next assay, the system named is Bacillus subtilis. In words: Antimicrobial activity against Bacillus subtilis ATCC 530 after 24 hrs by two fold serial dilution method. The assay is classed as functional. The method, boiled down: as §2
The test system of the next assay is Rhizopus. In words: Antimicrobial activity against Rhizopus sp. ATCC 2842 after 72 to 96 hrs by two fold serial dilution method. Type of assay: functional. The gist of the method:
as §1

Another assay concerns Aspergillus flavus. In words: Antimicrobial activity against Aspergillus flavus ATCC 525 after 72 to 96 hrs by two fold serial dilution method. Type of assay: functional. The gist of the method: as §1
A further assay has as its system Staphylococcus aureus. In words: Antimicrobial activity against Staphylococcus aureus ATCC 25930 after 24 hrs by two fold serial dilution method. Type of assay: functional. The gist of the method:
as §2

Another assay has as its system Klebsiella pneumoniae. In words: Antimicrobial activity against Klebsiella pneumoniae ATCC 16425 after 24 hrs by two fold serial dilution method. Type of assay: functional. The method, boiled down:
as §2

Another assay deals with Cryptococcus neoformans. In words: Antimicrobial activity against Cryptococcus neoformans ATCC 3235 after 72 to 96 hrs by two fold serial dilution method. The assay is classed as functional. The gist of the method:
as §1

One may read the MIC as the smallest concentration in the dilution series that meets the test's criterion for growth inhibition.

In brackets after ≈: the same amount, converted by molar mass. Activity calls are given as the source filed them.

With `CCC1C(=O)CC(c2ccccc2)N(C(=O)Cn2ccnc2)C1c1ccccc1` (centres undefined), the MIC with Salmonella typhi came out at 200 mg/L (≈ 516 µM); against Candida albicans, 200 mg/L (≈ 516 µM); against Escherichia coli, 50 mg/L (≈ 129 µM); in the assay on Rhizopus, 100 mg/L (≈ 258 µM); in the assay with Aspergillus flavus it was 200 mg/L (≈ 516 µM); with Staphylococcus aureus (ATCC 25930, 24 h), 200 mg/L (≈ 516 µM). Besides, the MIC with Klebsiella pneumoniae (ATCC 16425, 24 h) was 100 mg/L (≈ 258 µM); in the assay with Cryptococcus neoformans, 50 mg/L (≈ 129 µM). In addition, the MIC entry in the assay on Aspergillus niger and in the assay with Bacillus subtilis was “inactive” throughout.
On to `C[C@@H]1[C@H](O)[C@@H](C)/C=C/C=C/C=C/C=C/C=C/C=C/C=C/[C@H](O[C@@H]2O[C@H](C)[C@@H](O)[C@H](N)[C@@H]2O)C[C@@H]2O[C@](O)(C[C@@H](O)C[C@@H](O)[C@H](O)CC[C@@H](O)C[C@@H](O)CC(=O)O[C@H]1C)C[C@H](O)[C@H]2C(=O)O` [AMPHOTERICIN B], for which the MIC with Candida albicans worked out at 25 mg/L (≈ 27.1 µM); against Aspergillus niger, 50 mg/L (≈ 54.1 µM); in the assay on Rhizopus, 25 mg/L (≈ 27.1 µM); with Aspergillus flavus, 50 mg/L (≈ 54.1 µM); in the assay on Cryptococcus neoformans, 25 mg/L (≈ 27.1 µM).
As to `CC(C)C1C(=O)CC(c2ccccc2)N(C(=O)Cn2ccnc2)C1c1ccccc1` (centres undefined), the MIC with Salmonella typhi was found to be 25 mg/L (≈ 62.3 µM); with Candida albicans, 100 mg/L (≈ 249 µM); with Aspergillus niger it was 12.5 mg/L (≈ 31.1 µM); in the assay on Escherichia coli it was 100 mg/L (≈ 249 µM); in the assay on Bacillus subtilis (ATCC 530, 24 h), 12.5 mg/L (≈ 31.1 µM); against Rhizopus, 50 mg/L (≈ 125 µM). Further, the MIC in the assay with Aspergillus flavus was determined as 100 mg/L (≈ 249 µM); in the assay with Staphylococcus aureus (ATCC 25930, 24 h), 100 mg/L (≈ 249 µM); in the assay on Cryptococcus neoformans it was 25 mg/L (≈ 62.3 µM). Moreover, the MIC entry in the assay with Klebsiella pneumoniae is “inactive”.
For `CC1C(=O)C(C)C(c2cccc(F)c2)N(C(=O)Cn2nnc3ccccc32)C1c1cccc(F)c1` (centres undefined), in the assay with Candida albicans, the MIC result was “inactive”. Besides, the MIC turned out to be 200 mg/L (≈ 421 µM) against Aspergillus niger; 50 mg/L (≈ 105 µM) against Escherichia coli; 25 mg/L (≈ 52.7 µM) with Bacillus subtilis (ATCC 530, 24 h); 100 mg/L (≈ 211 µM) in the assay with Rhizopus; 200 mg/L (≈ 421 µM) against Aspergillus flavus; 50 mg/L (≈ 105 µM) against Staphylococcus aureus (ATCC 25930, 24 h). Moreover, the MIC against Klebsiella pneumoniae (ATCC 16425, 24 h) was 25 mg/L (≈ 52.7 µM); in the assay with Cryptococcus neoformans, 100 mg/L (≈ 211 µM).
In the case of `CC1C(=O)C(C)C(c2ccccc2)N(C(=O)Cn2ccnc2)C1c1ccccc1` (centres undefined), the MIC was found to be 100 mg/L (≈ 258 µM) against Salmonella typhi; 100 mg/L (≈ 258 µM) with Aspergillus niger; 6.25 mg/L (≈ 16.1 µM) against Escherichia coli; 100 mg/L (≈ 258 µM) with Bacillus subtilis (ATCC 530, 24 h); 200 mg/L (≈ 516 µM) in the assay on Rhizopus; 100 mg/L (≈ 258 µM) with Aspergillus flavus. Besides, the MIC in the assay with Klebsiella pneumoniae (ATCC 16425, 24 h) was determined as 100 mg/L (≈ 258 µM); against Cryptococcus neoformans it was 100 mg/L (≈ 258 µM). Besides, the MIC result in the assay on Candida albicans and with Staphylococcus aureus was “inactive” throughout.
For `COc1ccc(C2C(C)C(=O)C(C)C(c3ccc(OC)cc3)N2C(=O)Cn2ccnc2)cc1` (centres undefined), the MIC against Salmonella typhi was found to be 100 mg/L (≈ 223 µM); in the assay with Candida albicans, 6.25 mg/L (≈ 14 µM); against Escherichia coli it was 25 mg/L (≈ 55.9 µM); in the assay with Bacillus subtilis (ATCC 530, 24 h), 50 mg/L (≈ 112 µM); in the assay on Rhizopus, 100 mg/L (≈ 223 µM); in the assay on Aspergillus flavus it was 100 mg/L (≈ 223 µM). The MIC in the assay on Staphylococcus aureus (ATCC 25930, 24 h) was 100 mg/L (≈ 223 µM); in the assay on Klebsiella pneumoniae (ATCC 16425, 24 h), 200 mg/L (≈ 447 µM); in the assay on Cryptococcus neoformans, 50 mg/L (≈ 112 µM). For the same compound, the MIC result with Aspergillus niger is “inactive”.
Take `CC1C(=O)CC(c2ccccc2)N(C(=O)Cn2ccnc2)C1c1ccccc1` (centres undefined): the MIC was 200 mg/L (≈ 536 µM) against Salmonella typhi; 100 mg/L (≈ 268 µM) against Candida albicans; 200 mg/L (≈ 536 µM) against Aspergillus niger; 100 mg/L (≈ 268 µM) against Escherichia coli; 25 mg/L (≈ 66.9 µM) in the assay with Bacillus subtilis (ATCC 530, 24 h); 100 mg/L (≈ 268 µM) in the assay with Rhizopus. The MIC in the assay on Aspergillus flavus came out at 100 mg/L (≈ 268 µM); against Staphylococcus aureus (ATCC 25930, 24 h), 100 mg/L (≈ 268 µM); in the assay on Klebsiella pneumoniae (ATCC 16425, 24 h), 50 mg/L (≈ 134 µM); against Cryptococcus neoformans it was 100 mg/L (≈ 268 µM).
Turning to `CC1C(=O)C(C)C(c2cccc(F)c2)N(C(=O)Cn2ccnc2)C1c1cccc(F)c1` (centres undefined), the MIC with Salmonella typhi came to 50 mg/L (≈ 118 µM); against Candida albicans it was 50 mg/L (≈ 118 µM); against Aspergillus niger it was 100 mg/L (≈ 236 µM); against Escherichia coli, 200 mg/L (≈ 472 µM); against Rhizopus, 25 mg/L (≈ 59 µM); with Staphylococcus aureus (ATCC 25930, 24 h) it was 50 mg/L (≈ 118 µM). Moreover, the MIC against Klebsiella pneumoniae (ATCC 16425, 24 h) stood at 200 mg/L (≈ 472 µM); in the assay with Cryptococcus neoformans, 6.25 mg/L (≈ 14.8 µM). Besides, the MIC result with Bacillus subtilis and in the assay on Aspergillus flavus was “inactive” in each case.
Consider `CN[C@@H]1[C@H](O[C@H]2[C@H](O[C@H]3[C@H](O)[C@@H](O)[C@H](N=C(N)N)[C@@H](O)[C@@H]3N=C(N)N)O[C@@H](C)[C@]2(O)C=O)O[C@@H](CO)[C@H](O)[C@H]1O` [STREPTOMYCIN], for which the MIC against Salmonella typhi worked out at 50 mg/L (≈ 86 µM); against Escherichia coli, 12.5 mg/L (≈ 21.5 µM); in the assay with Bacillus subtilis (ATCC 530, 24 h), 12.5 mg/L (≈ 21.5 µM); against Staphylococcus aureus (ATCC 25930, 24 h), 50 mg/L (≈ 86 µM); against Klebsiella pneumoniae (ATCC 16425, 24 h), 25 mg/L (≈ 43 µM).

Values taken from ChEMBL document CHEMBL1773012, “Synthesis, spectral, crystal structure and in vitro antimicrobial evaluation of imidazole/benzotriazole substituted piperidin-4-one derivatives” (2011).
